Measured values: ChEMBL document CHEMBL4308909, “Synthesis, Antioxidant Activity and Cytotoxicity of N-Functionalized Organotellurides” (Bioorg Med Chem, 2019)
In brackets after ≈: the same amount, converted by molar mass. Activity calls are given as the source filed them. The rule behind the calls is not given here.

Assays:
[1] = Antioxidant activity assessed as ferric ion reducing activity by measuring trolox equivalents after 40 mins by FRAP assay; assay type: functional
In short: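 Samples at several concentrations incubated with reagent at 37 °C for 40 min in the dark, absorbance read at 593 nm. Expressed as trolox equivalent antioxidant capacity. Quercetin reference.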

[2] = Antioxidant activity of the compound assessed as DPPH radical scavenging activity after 30 mins by spectrophotometric method; assay type: functional
In short: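 Methanolic DPPH (130 μmol L⁻¹ before mixing, 1:1 with sample) mixed with methanolic samples at several concentrations, 30 min at room temperature in the dark, absorbance at 517 nm. Percent scavenging calculated against a methanol-plus-DPPH control. IC50 from linear regression, triplicate. Quercetin reference.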

L929 [3] = assay: Cytotoxicity against mouse L929 cells assessed as reduction in cell viability at 1.9 to 15.6 ug/ml after 24 hrs by neutral red staining-based spectrophotometric analysis; settings: l929, 24 h
In short: (§1)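 L929 fibroblasts grown in DMEM with 2 mM L-glutamine, 10% FBS, penicillin/streptomycin, 37 °C, 5% CO₂. Cells seeded at 2.5 × 10⁵ cells ml⁻¹ and treated after 24 h with 1.95–15.625 μg mL⁻¹ for 24 h (DMSO ≤1.5% final). Neutral red (40 μg mL⁻¹) for 3 h, fixed, dye extracted with ethanol/acetic acid, read at 540 nm. Compared with negative control by Tukey's test.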

L929 [4] = assay: Cytotoxicity against mouse L929 cells assessed as reduction in cell viability at 3.9 to 15.6 ug/ml after 24 hrs by neutral red staining-based spectrophotometric analysis; settings: l929, 24 h; in short: as §1
L929 [5] = assay: Cytotoxicity against mouse L929 cells assessed as reduction in cell viability at 1.9 ug/ml after 24 hrs by neutral red staining-based spectrophotometric analysis; settings: l929, 24 h; in short: as §1
[6] = Antioxidant activity assessed as ABTS radical scavenging activity after 16 hrs by spectrophotometric analysis; assay type: functional
In short: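 ABTS radical cation generated from ABTS (7 mmol L⁻¹) plus potassium persulfate (140 mmol L⁻¹), 16 h at room temperature in the dark, diluted in ethanol to absorbance 0.70 at 734 nm. Sample added at several concentrations, read at 734 nm after 6 min. Trolox calibration curve (20–600 μmol L⁻¹) in ethanol, results in mmol TE g⁻¹. Quercetin reference.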

C/C(=N\O)c1ccc([Te]CCCO)cc1
Activity [1]: inactive | IC50 [2]: 13.06 µg/mL | Activity (L929 [3]): Non-Toxic

CCCC[Te]c1cccc(C(C)N)c1 (centres undefined)
Activity (L929 [4]): Toxic | Activity (L929 [5]): Non-Toxic | Activity [1]: Active | IC50 [2]: 19.22 µg/mL | Activity [6]: Active

O=c1c(O)c(-c2ccc(O)c(O)c2)oc2cc(O)cc(O)c12 [QUERCETIN]
Activity [1]: Active | IC50 [2]: 2.54 µg/mL (≈ 8.4 µM) | Activity [6]: Active

CCCC[Se]c1ccc(C(C)N)cc1 (centres undefined)
IC50 [2]: > 100 µg/mL

CCCC[Te]c1ccc(C(C)NCC(C)C)cc1 (centres undefined)
Activity (L929 [4]): Non-Toxic | Activity [1]: inactive | IC50 [2]: 12.49 µg/mL | Activity [6]: inactive

CCCC[Te]c1ccc(C(C)NCc2ccccc2)cc1 (centres undefined)
Activity (L929 [4]): Non-Toxic | Activity [1]: inactive | IC50 [2]: 11.41 µg/mL | Activity [6]: inactive

CCCC[Te]c1ccc(/C(C)=N/O)cc1
Activity (L929 [4]): Toxic | Activity (L929 [5]): Non-Toxic | Activity [1]: Active | IC50 [2]: 7.79 µg/mL | Activity [6]: Active

C=CCNC(C)c1ccc([Te]CCCC)cc1 (centres undefined)
IC50 [2]: > 100 µg/mL

CCCC[Te]c1ccc(/C(C)=N/N)cc1
IC50 [2]: 5.08 µg/mL | Activity (L929 [3]): Non-Toxic

CCCC[Te]c1ccc(C(C)N)cc1 (centres undefined)
Activity (L929 [4]): Toxic | Activity (L929 [5]): Non-Toxic | Activity [1]: Active | IC50 [2]: 12.07 µg/mL | Activity [6]: Active

CCCC[Se]c1cccc(C(C)N)c1 (centres undefined)
IC50 [2]: > 100 µg/mL

CCCC[Te]c1cccc(/C(C)=N/O)c1
Activity (L929 [4]): Toxic | Activity (L929 [5]): Non-Toxic | Activity [1]: Active | IC50 [2]: 5.12 µg/mL | Activity [6]: Active

CCCCNC(C)c1ccc([Te]CCCC)cc1 (centres undefined)
Activity (L929 [4]): Non-Toxic | Activity [1]: inactive | IC50 [2]: 8.63 µg/mL | Activity [6]: inactive

CCCC[Se]c1ccc(C(C)NCC(C)C)cc1 (centres undefined)
IC50 [2]: > 100 µg/mL
